Assay results published in ChEMBL document CHEMBL4400581, “First Example of Catalytic Synthesis of Difurazanohexahydrohexaazapyrenes and in Vitro Study of Their Antitumor Activity” (2019).

Experiments:
Format in all cases: functional
Jurkat = experiment: Cytotoxicity against human Jurkat cells by MTT assay
Method in brief: (§1)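 Cytotoxicity was measured by MTT assay across a range of concentrations in human tumour lines, with etoposide as the reference drug. Results are expressed as CC50.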

K562 = experiment: Cytotoxicity against human K562 cells by MTT assay; method in brief: as §1
U-937 = experiment: Cytotoxicity against human U937 cells by MTT assay; method in brief: as §1
HeLa = experiment: Cytotoxicity against human HeLa cells by MTT assay; method in brief: as §1

| Compound | Activity (Jurkat) | CC50 (Jurkat) | Activity (K562) | CC50 (K562) | Activity (U-937) | CC50 (U-937) | Activity (HeLa) | CC50 (HeLa) |
| --- | --- | --- | --- | --- | --- | --- | --- | --- |
| C1CCCC(N2CN3c4nonc4N4CN(C5CCCCCCC5)CN5c6nonc6N(C2)C3C45)CCC1 (centres undefined) | Dose-dependent effect | 620 nM | Dose-dependent effect | 740 nM | Dose-dependent effect | 580 nM | Dose-dependent effect | 1370 nM |
| C1CC1N1CN2c3nonc3N3CN(C4CC4)CN4c5nonc5N(C1)C2C34 (centres undefined) | Dose-dependent effect | 270 nM | Dose-dependent effect | 310 nM | Dose-dependent effect | 250 nM | Dose-dependent effect | 420 nM |
| C1CCCC(N2CN3c4nonc4N4CN(C5CCCCCC5)CN5c6nonc6N(C2)C3C45)CC1 (centres undefined) | Dose-dependent effect | 570 nM | Dose-dependent effect | 690 nM | Dose-dependent effect | 590 nM | Dose-dependent effect | 1210 nM |
